Test system: monocyte-depleted PBMCs
Experiment: IL-1β secretion assay
Type: cell-based, human
Conditions: MD-PBMCs
Outline: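 NK cells, MD-PBMCs, PBMCs or granulocytes (1.5 million/mL) or PBMC+granulocytes (0.75 million/mL each), per donor, exposed 24 h, 48 h or 6 days to 0.05–5 μM test compound diluted from DMSO stock, with DMSO controls. Supernatants kept at −70 °C. IL-1β by sandwich ELISA: HRP detection antibody, acid-stopped substrate, A450 against standards. Detection limit 3 pg/mL; triplicates; ANOVA then t test versus control, p<0.05.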

## CCC[CH2][Sn][CH2]CCC [DBT, Dibutyltin]
24 h, across donors
  average of the maximum fold increase in IL-β secretion: 2.0 fold
Donor F142, 24 h, 0.05 μM DBT
  Interleukin 1 beta secreted: 11284 ± 763 pg/mL
  fold increase in IL-1β secretion: 1.5 fold
Donor F142, 24 h, 50 nM DBT
  fold increase in IL-1β secretion: 1.5 fold
Donor F142, 24 h, 0.1 μM DBT
  Interleukin 1 beta secreted: 12495 ± 3130 pg/mL
Donor F142, 24 h, 100 nM DBT
  fold increase in IL-1β secretion: 1.6 fold
Donor F142, 24 h, 0.25 μM DBT
  Interleukin 1 beta secreted: 4456 ± 561 pg/mL
Donor F142, 24 h, 0.5 μM DBT
  Interleukin 1 beta secreted: 2637 ± 1438 pg/mL
Donor F142, 24 h, 1 μM DBT
  Interleukin 1 beta secreted: 77 ± 24 pg/mL
Donor F142, 48 h, 0.05 μM DBT
  Interleukin 1 beta secreted: 14932 ± 420 pg/mL
Donor F142, 48 h, 0.1 μM DBT
  Interleukin 1 beta secreted: 15275 ± 650 pg/mL
Donor F142, 48 h, 0.25 μM DBT
  Interleukin 1 beta secreted: 6455 ± 123 pg/mL
Donor F142, 48 h, 0.5 μM DBT
  Interleukin 1 beta secreted: 2604 ± 133 pg/mL
Donor F142, 48 h, 1 μM DBT
  Interleukin 1 beta secreted: 851 ± 54 pg/mL
Donor F142, 48 h, 2.5 μM DBT
  Interleukin 1 beta secreted: 6 ± 27 pg/mL
Donor F142, 6 day, 0.05 μM DBT
  Interleukin 1 beta secreted: 2303 ± 313 pg/mL
Donor F142, 6 day, 0.1 μM DBT
  Interleukin 1 beta secreted: 1606 ± 808 pg/mL
Donor F142, 6 day, 0.25 μM DBT
  Interleukin 1 beta secreted: 560 ± 127 pg/mL
Donor F142, 6 day, 0.5 μM DBT
  Interleukin 1 beta secreted: 270 ± 197 pg/mL
Donor F142, 6 day, 1 μM DBT
  Interleukin 1 beta secreted: 90 ± 100 pg/mL
Donor F145, 24 h, 0.05 μM DBT
  Interleukin 1 beta secreted: 3333 ± 164 pg/mL
Donor F145, 24 h, 50 nM DBT
  fold increase in IL-1β secretion: 1.5 fold
Donor F145, 24 h, 0.1 μM DBT
  Interleukin 1 beta secreted: 2390 ± 497 pg/mL
Donor F145, 24 h, 100 nM DBT
  fold increase in IL-1β secretion: no increase
Donor F145, 24 h, 0.25 μM DBT
  Interleukin 1 beta secreted: 700 ± 8 pg/mL
Donor F145, 24 h, 0.5 μM DBT
  Interleukin 1 beta secreted: 47 ± 59 pg/mL
Donor F145, 48 h, 0.05 μM DBT
  Interleukin 1 beta secreted: 780 ± 323 pg/mL
Donor F145, 48 h, 0.1 μM DBT
  Interleukin 1 beta secreted: 2232 ± 1035 pg/mL
Donor F145, 48 h, 0.25 μM DBT
  Interleukin 1 beta secreted: 337 ± 347 pg/mL
Donor F145, 6 day, 0.05 μM DBT
  Interleukin 1 beta secreted: 983 ± 248 pg/mL
Donor F145, 6 day, 0.1 μM DBT
  Interleukin 1 beta secreted: 987 ± 577 pg/mL
Donor F145, 6 day, 0.25 μM DBT
  Interleukin 1 beta secreted: 535 ± 16 pg/mL
Donor F145, 6 day, 0.5 μM DBT
  Interleukin 1 beta secreted: 147 ± 55 pg/mL
Donor F152, 24 h, 0.05 μM DBT
  Interleukin 1 beta secreted: 721 ± 36 pg/mL
Donor F152, 24 h, 0.1 μM DBT
  Interleukin 1 beta secreted: 516 ± 26 pg/mL
Donor F152, 24 h, 0.25 μM DBT
  Interleukin 1 beta secreted: 406 ± 29 pg/mL
Donor F152, 24 h, 0.5 μM DBT
  Interleukin 1 beta secreted: 340 ± 57 pg/mL
Donor F152, 24 h, 1 μM DBT
  Interleukin 1 beta secreted: 224 ± 9 pg/mL
Donor F152, 24 h, 2.5 μM DBT
  Interleukin 1 beta secreted: 83 ± 22 pg/mL
Donor F152, 24 h, 5 μM DBT
  Interleukin 1 beta secreted: 19 ± 12 pg/mL
Donor F152, 48 h, 0.05 μM DBT
  Interleukin 1 beta secreted: 563 ± 54 pg/mL
Donor F152, 48 h, 0.1 μM DBT
  Interleukin 1 beta secreted: 495 ± 72 pg/mL
Donor F152, 48 h, 0.25 μM DBT
  Interleukin 1 beta secreted: 607 ± 71 pg/mL
Donor F152, 48 h, 0.5 μM DBT
  Interleukin 1 beta secreted: 703 ± 34 pg/mL
Donor F152, 48 h, 1 μM DBT
  Interleukin 1 beta secreted: 296 ± 56 pg/mL
Donor F152, 48 h, 2.5 μM DBT
  Interleukin 1 beta secreted: 35 ± 38 pg/mL
Donor F152, 48 h, 5 μM DBT
  Interleukin 1 beta secreted: 86 ± 37 pg/mL
Donor F152, 6 day, 0.05 μM DBT
  Interleukin 1 beta secreted: 81 ± 21 pg/mL
Donor F152, 6 day, 0.1 μM DBT
  Interleukin 1 beta secreted: 71 ± 6 pg/mL
Donor F152, 6 day, 0.25 μM DBT
  Interleukin 1 beta secreted: 118 ± 11 pg/mL
Donor F152, 6 day, 0.5 μM DBT
  Interleukin 1 beta secreted: 161 ± 62 pg/mL
Donor F152, 6 day, 1 μM DBT
  Interleukin 1 beta secreted: 41 ± 7 pg/mL
Donor F152, 6 day, 2.5 μM DBT
  Interleukin 1 beta secreted: 20 ± 18 pg/mL
Donor F152, 6 day, 5 μM DBT
  Interleukin 1 beta secreted: 14 ± 1 pg/mL
Donor F163, 24 h, 0.05 μM DBT
  Interleukin 1 beta secreted: 613 ± 57 pg/mL
Donor F163, 24 h, 0.1 μM DBT
  Interleukin 1 beta secreted: 370 ± 13 pg/mL
Donor F163, 24 h, 0.25 μM DBT
  Interleukin 1 beta secreted: 309 ± 15 pg/mL
Donor F163, 24 h, 0.5 μM DBT
  Interleukin 1 beta secreted: 310 ± 16 pg/mL
Donor F163, 24 h, 1 μM DBT
  Interleukin 1 beta secreted: 130 ± 5 pg/mL
Donor F163, 24 h, 2.5 μM DBT
  Interleukin 1 beta secreted: 70 ± 25 pg/mL
Donor F163, 24 h, 5 μM DBT
  Interleukin 1 beta secreted: 86 ± 44 pg/mL
Donor F163, 48 h, 0.05 μM DBT
  Interleukin 1 beta secreted: 607 ± 86 pg/mL
Donor F163, 48 h, 0.1 μM DBT
  Interleukin 1 beta secreted: 342 ± 34 pg/mL
Donor F163, 48 h, 0.25 μM DBT
  Interleukin 1 beta secreted: 547 ± 68 pg/mL
Donor F163, 48 h, 0.5 μM DBT
  Interleukin 1 beta secreted: 677 ± 378 pg/mL
Donor F163, 48 h, 1 μM DBT
  Interleukin 1 beta secreted: 701 ± 111 pg/mL
Donor F163, 6 day, 0.05 μM DBT
  Interleukin 1 beta secreted: 715 ± 87 pg/mL
Donor F163, 6 day, 0.1 μM DBT
  Interleukin 1 beta secreted: 497 ± 75 pg/mL
Donor F163, 6 day, 0.25 μM DBT
  Interleukin 1 beta secreted: 305 ± 36 pg/mL
Donor F163, 6 day, 0.5 μM DBT
  Interleukin 1 beta secreted: 664 ± 70 pg/mL
Donor F163, 6 day, 1 μM DBT
  Interleukin 1 beta secreted: 175 ± 3 pg/mL
Donor F166, 24 h, 0.05 μM DBT
  Interleukin 1 beta secreted: 6772 ± 386 pg/mL
  fold increase in IL-1β secretion: 3.0 fold
Donor F166, 24 h, 0.1 μM DBT
  Interleukin 1 beta secreted: 5569 ± 527 pg/mL
Donor F166, 24 h, 0.25 μM DBT
  Interleukin 1 beta secreted: 2788 ± 126 pg/mL
Donor F166, 24 h, 0.5 μM DBT
  Interleukin 1 beta secreted: 158 ± 43 pg/mL
Donor F166, 48 h, 0.05 μM DBT
  Interleukin 1 beta secreted: 14662 ± 1044 pg/mL
Donor F166, 48 h, 0.1 μM DBT
  Interleukin 1 beta secreted: 12941 ± 423 pg/mL
Donor F166, 48 h, 0.25 μM DBT
  Interleukin 1 beta secreted: 5307 ± 349 pg/mL
